This is a sample that favours compounds with a hit; in the whole collection about 1.8% have one here.
CHRM4 agonist: CHRM4 agonism in calcium assay | AID 624127 | 360,000 compounds, 0.14% hits | P08173 | CHO-K1 hM4/Gqi5, Fluo-8 calcium fluorescence; vehicle 0%, full acetylcholine response 100% | activation, % at 3 µM;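 active means activation above the run mean over all test wells plus 3 SD, cut at about 32% in these data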;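 further: peak over basal fluorescence ratio per well then scaled between controls; 0% = DMSO wells and 100% = acetylcholine at EC100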
Target sequence (P08173 whole entry, looked up): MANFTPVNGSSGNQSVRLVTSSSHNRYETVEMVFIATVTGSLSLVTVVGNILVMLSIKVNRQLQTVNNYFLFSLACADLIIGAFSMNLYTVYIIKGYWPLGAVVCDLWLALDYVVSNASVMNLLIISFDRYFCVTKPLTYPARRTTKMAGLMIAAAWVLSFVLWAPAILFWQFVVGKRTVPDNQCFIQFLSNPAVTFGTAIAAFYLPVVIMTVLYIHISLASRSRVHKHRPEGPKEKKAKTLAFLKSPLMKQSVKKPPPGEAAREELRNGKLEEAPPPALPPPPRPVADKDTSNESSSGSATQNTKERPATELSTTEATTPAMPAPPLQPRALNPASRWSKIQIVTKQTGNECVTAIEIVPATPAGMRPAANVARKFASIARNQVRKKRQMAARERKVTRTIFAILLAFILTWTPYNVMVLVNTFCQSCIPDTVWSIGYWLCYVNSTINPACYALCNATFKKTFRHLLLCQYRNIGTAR
M4 antag: CHRM4 antagonism in calcium assay. 360,000 compounds, 0.73% hits. AID 624125. CHO-hM4 cells, ACh EC80, Fluo-8 calcium fluorescence. inhibition, % at 3 µM. P08173;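 active means inhibition above its plate's cutoff, the mean inhibition of sample wells plus 3 SD, cut at about 27% in these data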;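 further: 0% = acetylcholine EC80 with DMSO and 100% = DMSO without agonist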
M5 antag: CHRM5 antagonism in calcium assay; 360,000 compounds, 0.59% hits; CHO-hM5 cells, Fluo-8 calcium fluorescence, ACh EC80; AID 624040; inhibition, % at 3 µM;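 active means inhibition above a per-plate cutoff, the mean of that plate's test compounds plus 3 SD, cut at about 27% in these data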;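 further: 0% = acetylcholine EC80 with DMSO and 100% = DMSO without agonist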
M5 ag: agonists of human muscarinic M5 receptor (CHRM5); P08912; AID 624037; CHO-K1 hM5 cells, Fluo-8 calcium fluorescence; 0% DMSO wells, 100% maximal acetylcholine response; activation, % at 3 µM; 360,000 compounds, 0.19% hits;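 active means activation above the run's mean over test compounds plus 3 SD, cut at about 23% in these data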;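 further: signal is peak over basal fluorescence ratio across the kinetic read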
M5 PAM: potentiates acetylcholine response at human M5 receptor | P08912 | CHO-K1 hM5, Fluo-8 calcium, ACh EC20 PAM; 0% = ACh EC20, 100% = ACh EC100 | activation, % at 3 µM | 360,000 compounds, 0.3% hits | AID 624038;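 active means activation above the run cutoff, the mean activation of all test compounds plus 3 SD, cut at about 18% in these data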
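Assay system: CHO-K1 hM5 cells. Also added: acetylcholine at EC20 concentration, added after compound. Dosing: 3 µM, single dose. Times: compound preincubation 140 s before EC20 acetylcholine addition. Signal: Fluo-8 calcium fluorescence. Measure: % activation relative to EC20 and EC100 ACh responses. Repeats: singlicate, one well per test compound.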
CHRM4 PAM: CHRM4 positive allosteric modulation | P08173 | activation, % at 3 µM | 360,000 compounds, 0.4% hits | AID 624126 | CHO-K1 hM4/Gqi5, Fluo-8 calcium fluorescence, ACh EC20; 0% = ACh EC20, 100% = maximal ACh;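 active means activation above its plate's cutoff, the mean activation of sample wells plus 3 SD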
* = called active by the depositor.

SMILES	CHRM4 agonist	M4 antag	M5 antag	M5 ag	M5 PAM	CHRM4 PAM
CCC(O)c1cnc(OCc2ccccc2)nc1OCc1ccccc1 (stereo not given)	0	0	4	-2	-2	-4
O=C1NC[C@H](CCCCN2C[C@H](Cc3ccc(O)cc3)N(CCc3ccc(O)cc3)C(=O)C2=O)N(CCc2ccccc2)C1=O	2	-4	7	2	-6	5
O=C(OCCN1CCCCC1)c1cccc(Cl)c1	1	-12	4	-18	3	2
Cc1ccc(S(=O)(=O)NCCNS(=O)(=O)c2ccc(C)cc2)cc1	5	4	4	-2	-7	-1
CCC(CC)N1CCN(S(=O)(=O)c2ccc(OC)cc2)CC1	0	-10	-2	-7	21*	-1
Cc1cc(Cl)c(S(=O)(=O)N2CC(C)OC(C)C2)cc1OCC(N)=O (stereo not given)	1	10	10	0	-5	-3
COCOc1cccc(CN2CCC2(C)C(=O)Nc2cc(OC)ccc2OC)c1 (stereo not given)	1	-9	5	-3	-8	-2
O=C(/C=C/c1c(F)cccc1Cl)NCCCN1CCOCC1	1	3	7	-4	2	16*
Cc1cc(C(C)(C)CC(C)(C)C)ccc1OCCOCC[N+](C)(C)Cc1ccccc1	0	27*	7	-2	-15	-14
Cc1oc2c(CN3CCOCC3)c(O)ccc2c(=O)c1-c1ccc(Cl)cc1	1	7	-11	-1	16	-32
COc1ccc(O)c(C(=O)/C=C/c2cc3ccccc3o2)c1	1	-16	4	-1	5	19*
COCCNc1nc(NCc2ccccc2OC)c2sccc2n1	14	-16	4	2	-10	-1
Cc1nc2c(OCc3ccc(C(F)(F)F)cc3)cccn2c1N(C)Cc1cccs1	4	1	7	0	-12	-15
CC(O)[C@H]1CNC(=O)C(=O)N1CCc1cccc(F)c1 (stereo not given in full)	0	-2	5	6	-1	-2
O=C(NC(Nc1nc2ccc([N+](=O)[O-])cc2s1)(C(F)(F)F)C(F)(F)F)c1ccccc1Cl	7	15	49*	6	-19	-10
CC(C)(C)c1ccc(OCCOc2ccc(C(C)(C)C)cc2NC=O)c(NC=O)c1	19	31*	28*	1	-21	-15
O[Si](CCCN1CCCCC1)(c1ccc(F)cc1)C1CCCCC1 (stereo not given)	5	90*	74*	1	-18	-19
NS(=O)(=O)c1ccc(CNC(=O)c2cc(-c3cccs3)nc3ccccc23)cc1	16	30*	16	-1	-16	-20
O=C(O)C(c1ccccc1)N1C(=O)/C(=C\c2ccc(O)c(O)c2)SC1=S (stereo not given)	35*	15	2	17	-7	-23
COc1ccc(NC(=O)NNS(=O)(=O)c2ccc(OC)c(OC)c2)c(OC)c1	2	-9	-25	-1	18*	7
CCN1CCN(c2ccc(NC(=O)c3cccc(S(=O)(=O)N4CCCC4)c3)cc2)CC1	1	26	50*	-10	-34	-11
CC1CCN(C(=O)c2cccc(S(=O)(=O)N3CCCCC3)c2)CC1	3	-11	-5	2	-4	9
COc1ccc(NC(=O)CNC(=O)c2nn(-c3ccc(OC)cc3OC)c(=O)c3ccccc23)c(OC)c1	1	-8	4	1	3	-6
O=C1N2CCCc3cccc(c32)C12Nc1ccccc1S2 (stereo not given)	1	7	24	-1	0	9
CNc1ncnc2c1ncn2[C@H]1CN(Cc2cccs2)C[C@@H](CO)O1	1	2	-1	1	0	-4
Nc1nc2ccc(Cl)cc2cc1C(=O)NCc1ccc(Oc2ccccc2)cc1	9	15	23	6	-17	-8
CC12CCC3C(=CCc4cc(O)ccc43)C1CC(=NO)C2O (stereo not given)	5	-16	11	24*	-1	3
O=c1ccc(Cl)nn1-c1ccccc1	0	2	10	2	-3	0

High-throughput results (PubChem)
